Results as given in publication PMC4540355 (Biochemistry, 2009).

What was measured:
[1] = target: fibrin monomer with both fibrinopeptides A and B cleaved (human) (UniProt P02671); assay: solid-phase binding assay with 125I-labelled protein
[2] = target: fibrinogen D100 (100 kDa) fragment (human); assay: as above
[3] = target: human fibrinogen, depleted of fibronectin and plasminogen (human) (UniProt P02671); assay: as above
skelemin fragment [4] = target: T1, skelemin fragment (Mus musculus, UniProt Q62234); assay: Solid-phase assay: binding of [125I]skelemin to peptides coated on wells; details: wells coated with peptide 20 μg/mL, postcoated with 1% BSA
T1 sequence (Q62234 1113-1666): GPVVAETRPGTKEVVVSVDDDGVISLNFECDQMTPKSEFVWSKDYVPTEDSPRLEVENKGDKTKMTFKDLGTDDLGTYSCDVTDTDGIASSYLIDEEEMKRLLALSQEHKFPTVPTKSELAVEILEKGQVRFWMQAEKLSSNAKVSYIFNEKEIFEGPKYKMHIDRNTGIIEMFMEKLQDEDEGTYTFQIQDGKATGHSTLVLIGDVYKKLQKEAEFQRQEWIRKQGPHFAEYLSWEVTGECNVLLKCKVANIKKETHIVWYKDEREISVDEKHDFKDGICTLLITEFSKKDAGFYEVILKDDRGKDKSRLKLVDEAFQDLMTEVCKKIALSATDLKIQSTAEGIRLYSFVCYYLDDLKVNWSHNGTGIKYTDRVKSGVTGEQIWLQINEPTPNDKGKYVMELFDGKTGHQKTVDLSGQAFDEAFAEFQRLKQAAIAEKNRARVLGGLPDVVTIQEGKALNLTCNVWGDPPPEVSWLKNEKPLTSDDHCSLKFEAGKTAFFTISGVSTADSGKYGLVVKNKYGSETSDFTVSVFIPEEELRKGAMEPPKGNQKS
Procedure, shortened: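 Mouse skelemin fragment (residues 1113–1666) made as a GST fusion, cut free with thrombin and radioiodinated. Wells coated with wild-type or mutant αIIb 989–1008 peptide at 20 μg/mL, postcoated with 1% BSA, then given various concentrations of [125I]skelemin. Bound radioactivity counted.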

skelemin fragment [5] = target: T1, skelemin fragment; type: binding
Procedure, shortened: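 CM5 chip carried amine-coupled skelemin fragment (~900 RU). αIIb 989–1008 peptide at 0, 10, 20, 40, 100 and 200 μM in HBS-P with 1 mM Ca2+ and 1 mM Mg2+, injected at 5 μL/min for 10 min. Signal corrected against an EDC/NHS-activated, ethanolamine-blocked blank cell. Kd from best fit to an interaction model.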

[6] = target: T2, skelemin binding to αIIbβ3 (Mus musculus, UniProt Q62234); design: species or system human
T2 sequence (Q62234 1113-1666): T1 sequence (Q62234 1113-1666)

[7] = target: platelet integrin αIIbβ3 (human) (UniProt P05106); assay: solid-phase binding assay with 125I-labelled protein
[8] = target: cellulose-bound αIIb 9-mer peptide with Arg995 substituted with Ala (human) (UniProt P08514); assay: peptide or protein array
[9] = target: αIIb 9-mer peptides with mutations of Val990, Phe992, and Leu1000; assay: peptide or protein array
[10] = target: cellulose-bound αIIb 9-mer peptide with Arg997 substituted with Ala (human) (UniProt P08514); assay: peptide or protein array
αIIbβ3 [11] = type: binding, human; details: integrin adsorbed on plastic without ligand
αIIbβ3 [12] = type: binding, human
Procedure, shortened: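 αIIbβ3 purified from human platelets on Concanavalin A-agarose. Passed at 0, 50, 100, 200 and 500 μg/mL in HBS-P with 1 mM Ca2+/Mg2+ over amine-coupled skelemin fragment (~900 RU), with a fibrinogen parallel cell (~1300 RU) checking resting state. For activation, DTT 3 mM final, 15 min at 4 °C, then extensive dialysis; activated integrin injected 5 min at 10 μL/min. Blank-cell corrected.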

Chain of human fibrinogen, depleted of fibronectin and plasminogen (human) (P02671 36-866, chain 1 of 3): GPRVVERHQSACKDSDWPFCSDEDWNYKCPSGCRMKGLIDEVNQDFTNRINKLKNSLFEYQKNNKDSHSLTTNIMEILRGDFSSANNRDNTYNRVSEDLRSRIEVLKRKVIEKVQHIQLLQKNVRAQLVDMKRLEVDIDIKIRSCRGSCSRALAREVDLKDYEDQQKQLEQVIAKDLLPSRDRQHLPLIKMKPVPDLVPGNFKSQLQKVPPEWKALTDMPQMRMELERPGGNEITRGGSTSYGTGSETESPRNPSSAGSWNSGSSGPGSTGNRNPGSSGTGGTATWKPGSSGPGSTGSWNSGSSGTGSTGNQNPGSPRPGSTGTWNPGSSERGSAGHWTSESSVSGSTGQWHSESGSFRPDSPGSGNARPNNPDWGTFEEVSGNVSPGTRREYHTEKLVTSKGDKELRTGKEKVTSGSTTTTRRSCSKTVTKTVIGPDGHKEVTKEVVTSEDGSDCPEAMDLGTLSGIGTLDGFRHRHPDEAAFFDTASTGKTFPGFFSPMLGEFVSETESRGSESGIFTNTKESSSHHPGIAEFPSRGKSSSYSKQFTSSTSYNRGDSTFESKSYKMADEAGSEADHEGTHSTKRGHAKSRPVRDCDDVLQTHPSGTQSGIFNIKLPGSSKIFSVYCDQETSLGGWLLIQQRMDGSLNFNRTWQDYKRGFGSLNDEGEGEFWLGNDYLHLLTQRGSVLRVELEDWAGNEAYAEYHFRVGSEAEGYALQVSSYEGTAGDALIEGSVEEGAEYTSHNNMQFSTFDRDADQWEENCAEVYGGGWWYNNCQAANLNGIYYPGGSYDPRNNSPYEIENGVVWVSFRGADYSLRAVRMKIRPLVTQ
Chain of human fibrinogen, depleted of fibronectin and plasminogen (human) (P02675 45-491, chain 2 of 3, further chain): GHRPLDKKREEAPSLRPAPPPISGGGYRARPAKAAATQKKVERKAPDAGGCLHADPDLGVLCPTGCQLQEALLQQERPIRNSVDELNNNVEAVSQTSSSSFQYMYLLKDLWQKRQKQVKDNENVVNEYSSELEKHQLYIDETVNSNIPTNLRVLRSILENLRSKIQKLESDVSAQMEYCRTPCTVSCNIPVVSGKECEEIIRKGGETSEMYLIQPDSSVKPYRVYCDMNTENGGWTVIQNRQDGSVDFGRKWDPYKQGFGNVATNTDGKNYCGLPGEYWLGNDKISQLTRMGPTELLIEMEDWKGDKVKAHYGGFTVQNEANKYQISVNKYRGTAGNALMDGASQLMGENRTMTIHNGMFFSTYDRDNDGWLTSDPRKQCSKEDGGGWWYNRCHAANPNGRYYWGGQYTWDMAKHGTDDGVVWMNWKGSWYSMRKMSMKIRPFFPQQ
Chain of human fibrinogen, depleted of fibronectin and plasminogen (human) (P02679 27-453, chain 3 of 3, further chain): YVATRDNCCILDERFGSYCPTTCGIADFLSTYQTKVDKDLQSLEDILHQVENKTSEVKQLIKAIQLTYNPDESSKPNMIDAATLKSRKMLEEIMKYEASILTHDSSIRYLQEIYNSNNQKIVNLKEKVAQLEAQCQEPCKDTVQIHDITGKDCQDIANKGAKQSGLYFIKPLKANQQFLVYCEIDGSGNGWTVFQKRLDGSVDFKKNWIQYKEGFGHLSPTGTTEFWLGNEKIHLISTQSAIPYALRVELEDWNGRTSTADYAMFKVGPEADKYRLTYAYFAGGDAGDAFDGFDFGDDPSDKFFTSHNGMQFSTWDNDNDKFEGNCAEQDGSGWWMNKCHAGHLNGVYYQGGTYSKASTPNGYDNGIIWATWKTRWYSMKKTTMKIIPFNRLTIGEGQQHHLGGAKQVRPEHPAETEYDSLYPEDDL
Chain of fibrin monomer with both fibrinopeptides A and B cleaved (human) (P02671 36-866, chain 1 of 3): as the sequence (P02671 36-866, chain 1 of 3) above
Chain of fibrin monomer with both fibrinopeptides A and B cleaved (human) (P02675 45-491, chain 2 of 3, further chain): as the sequence (P02675 45-491, chain 2 of 3, further chain) above
Chain of fibrin monomer with both fibrinopeptides A and B cleaved (human) (P02679 27-453, chain 3 of 3, further chain): as the sequence (P02679 27-453, chain 3 of 3, further chain) above

With “platelet integrin αIIbβ3 (from UniProt P05106 27-788) (complex)” as the molecule, how does the amount of αIIbβ3 bound [1] read?
Its amount of αIIbβ3 bound is 76 ng.

What about the amount of αIIbβ3 bound [2] of the same molecule?
Its amount of αIIbβ3 bound is 76 ng.

What about the amount of αIIbβ3 bound [3] of the same molecule?
Its amount of αIIbβ3 bound is 76 ng.

With “GY^715 WALLITIADRKEFAKF^730 [β3 mutant 1]” as the molecule, how does the “Binding of [125I]skelemin to immobilized peptide” value (“Binding of [125I]skelemin” for short) (skelemin fragment [4]) read?
Its value is “reduced level of skelemin binding”.

“KVGFFKANAPALEEDDEEGE [mutant αIIb peptide]” was tested. Which “Binding to skelemin coupled to the chip (SPR)” value (skelemin fragment [5]) did it give?
Its value is “did not bind”.

What about the “Inhibition of skelemin binding to αIIbβ3 prebound to ligands” value ([6]; mutant peptide) of the same molecule?
Its value is “did not inhibit”.

And the “Binding of [125I]skelemin” value (skelemin fragment [4])?
The value was “lost the ability to bind”.

Which “Overall activity relative to the wild-type counterpart” value ([6]; skelemin binding and inhibition) does the source give for “GY^715 WALLITIADAKEFAKF^730 [β3 mutant 2]” here?
Its value is “residual activity”.

What about the “Binding of [125I]skelemin” value (skelemin fragment [4]) of the same molecule?
Its value is “still further loss”.

B1: recombinant fragment spanning immunoglobulin C2-like motifs 3–7 of mouse skelemin (domain or fragment)
chain: T1 sequence (Q62234 1113-1666)
modifications: 125I label (IODO-GEN) where used as [125I]skelemin
Which results are given for B1?
Kd, high-affinity class of binding sites [7]: 123 nM; Kd, low-affinity class of binding sites [7]: 1100 nM; N, high-affinity interaction (skelemin to receptor) (skelemin per receptor) [7]: 1; N, low-affinity interaction (skelemin to receptor) (skelemin per receptor) [7]: 0.33; reduction of binding against the wild-type peptide [8]: 70%; reduction of binding against the wild-type peptide [9]: 40 to 50%; reduction of binding against the wild-type peptide [10]: 70%

B2: skelemin fragment: recombinant fragment spanning immunoglobulin C2-like motifs 3–7 of mouse skelemin, residues 1113–1666 (protein)
chain: T1 sequence (Q62234 1113-1666)
modifications: 125I label (IODO-GEN) where used as [125I]skelemin; left off: GST, end not stated, cleaved
Which “Skelemin binding to αIIbβ3 immobilized directly on plastic” value (αIIbβ3 [11]) does the source give for B2 here?
The value was “small amount”.

What about the “Interaction of resting soluble αIIbβ3 with immobilized skelemin fragment” value (αIIbβ3 [12]; resting integrin, various concentrations) of the same molecule?
The value was “No interaction was detected”.

And the “Binding of DTT-treated soluble αIIbβ3 to immobilized skelemin fragment” value (αIIbβ3 [12]; αIIbβ3 activated with 3 mM DTT 15 min at 4 °C, 0-500 μg/mL)?
Its value is “did not bind”.
